pEC50, pKi: −log10 of the molar value.
system: not listed separately; assay: Volume of distribution at steady state in Sprague-Dawley rat at 5 mg/kg, iv measured after 0.25 to 24 hrs by LC-MS/MS analysis; format: ADME, organism-based; conditions: in vivo, time 0.25-24 hrs, read-out: Vdss

**Q.** Which Vd does the source give for `COc1ccc2nc(C)c(O[C@@H]3C[C@H]4C(=O)N[C@]5(C(=O)NS(=O)(=O)C6(C)CC6)C[C@H]5/C=C/CCCCC[C@H](NC(=O)OC(C)(C)C)C(=O)N4C3)nc2c1` here?
**A.** Its Vd is 3.5 L/kg.

**Q.** Which Vd does the source give for `COc1ccc2nc(C)c(O[C@@H]3C[C@H]4C(=O)N[C@]5(C(=O)NS(=O)(=O)C6(C)CC6)C[C@H]5/C=C/CCCCC[C@H](NC(=O)OC5(C(F)(F)F)CCCC5)C(=O)N4C3)nc2c1` here?
**A.** The Vd was 3.9 L/kg.

system: not listed separately; assay: Half life in Sprague-Dawley rat at 10 mg/kg, po measured after 0.25 to 24 hrs by LC-MS/MS analysis; format: ADME, organism-based; conditions: in vivo, time 0.25-24 hrs

**Q.** Which half-life does the source give for `COc1ccc2nc(C)c(O[C@@H]3C[C@H]4C(=O)N[C@]5(C(=O)NS(=O)(=O)C6(C)CC6)C[C@H]5/C=C/CCCCC[C@H](NC(=O)OC(C)(C)C)C(=O)N4C3)nc2c1` here?
**A.** Its half-life is 3 h.

**Q.** For `COc1ccc2nc(C)c(O[C@@H]3C[C@H]4C(=O)N[C@]5(C(=O)NS(=O)(=O)C6(C)CC6)C[C@H]5/C=C/CCCCC[C@H](NC(=O)OC5(C(F)(F)F)CCCC5)C(=O)N4C3)nc2c1`, which half-life is on record?
**A.** The half-life was 4.9 h.

system: Hepatitis C virus; assay: Antiviral activity against HCV genotype 1b infected in human Huh7 cells incubated for 96 hrs by luciferase assay; format: functional, organism-based, Hepacivirus hominis; conditions: Huh-7, 96 h
Procedure, shortened: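 Con1 (GT-1b) luciferase reporter replicon carrying the H77 (GT-1a) NS3 protease region, either WT or with A156T or D168A introduced by megaprimer mutagenesis. Cured Huh7 cells grown in DMEM with 10% heat-inactivated FBS and 0.1 mM non-essential amino acids. Cells electroporated with replicon RNA and kept with serially diluted inhibitor.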

**Q.** With `COc1ccc2nc(C)c(O[C@@H]3C[C@H]4C(=O)N[C@]5(C(=O)NS(=O)(=O)C6(C)CC6)C[C@H]5/C=C/CCCCC[C@H](NC(=O)OC(C)(C)C)C(=O)N4C3)nc2c1` as the compound, how does the pEC50 read?
**A.** Its pEC50 is 9.22.

**Q.** With `COc1ccc2nc(C)c(O[C@@H]3C[C@H]4C(=O)N[C@]5(C(=O)NS(=O)(=O)C6(C)CC6)C[C@H]5/C=C/CCCCC[C@H](NC(=O)OC5(C(F)(F)F)CCCC5)C(=O)N4C3)nc2c1` as the compound, how does the pEC50 read?
**A.** The pEC50 was 9.52.

target: T1, Hepatitis C virus serine protease, NS3/NS4A (Hepatitis C virus, UniProt A3EZI9+D2K2A8); assay: Inhibition of HCV GT-1a NS3/4a protease using Ac-DE-D(Edans)-EE-Abu-c-[COO]-AS-K(Dabcy1)-NH2 preincubated for 1 hr followed by substrate addition; format: protein complex, Hepatitis C virus subtype 1a; conditions: not given

**Q.** With `COc1ccc2nc(C)c(O[C@@H]3C[C@H]4C(=O)N[C@]5(C(=O)NS(=O)(=O)C6(C)CC6)C[C@H]5/C=C/CCCCC[C@H](NC(=O)OC(C)(C)C)C(=O)N4C3)nc2c1` as the compound, how does the pKi read?
**A.** The pKi was 8.44.

**Q.** With `COc1ccc2nc(C)c(O[C@@H]3C[C@H]4C(=O)N[C@]5(C(=O)NS(=O)(=O)C6(C)CC6)C[C@H]5/C=C/CCCCC[C@H](NC(=O)OC5(C(F)(F)F)CCCC5)C(=O)N4C3)nc2c1` as the compound, how does the pKi read?
**A.** The pKi was 8.89.

system: not listed separately; assay: Tmax in Sprague-Dawley rat at 10 mg/kg, po measured after 0.25 to 24 hrs by LC-MS/MS analysis; format: ADME, organism-based; conditions: in vivo, time 0.25-24 hrs

**Q.** With `COc1ccc2nc(C)c(O[C@@H]3C[C@H]4C(=O)N[C@]5(C(=O)NS(=O)(=O)C6(C)CC6)C[C@H]5/C=C/CCCCC[C@H](NC(=O)OC(C)(C)C)C(=O)N4C3)nc2c1` as the compound, how does the Tmax read?
**A.** The Tmax was 1.4 h.

**Q.** Which Tmax does the source give for `COc1ccc2nc(C)c(O[C@@H]3C[C@H]4C(=O)N[C@]5(C(=O)NS(=O)(=O)C6(C)CC6)C[C@H]5/C=C/CCCCC[C@H](NC(=O)OC5(C(F)(F)F)CCCC5)C(=O)N4C3)nc2c1` here?
**A.** Its Tmax is 3 h.

system: Hepatitis C virus; assay: Antiviral activity against HCV genotype 1b harboring A156T mutant infected in human Huh7 cells incubated for 96 hrs by luciferase assay; format: functional, organism-based, Hepacivirus hominis; conditions: subtype 1b, Huh-7, 96 h
Procedure, shortened: (§1)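 Con1 (GT-1b) luciferase reporter replicon carrying the H77 (GT-1a) NS3 protease region, with the mutation introduced by megaprimer site-directed mutagenesis. Cured Huh7 cells were grown in DMEM with 10% heat-inactivated FBS and 0.1 mM non-essential amino acids, electroporated with replicon RNA transcripts, and kept with serially diluted inhibitor. EC50 was taken directly from the inhibition curves.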

**Q.** With `COc1ccc2nc(C)c(O[C@@H]3C[C@H]4C(=O)N[C@]5(C(=O)NS(=O)(=O)C6(C)CC6)C[C@H]5/C=C/CCCCC[C@H](NC(=O)OC(C)(C)C)C(=O)N4C3)nc2c1` as the compound, how does the pEC50 read?
**A.** The pEC50 was 8.68.

**Q.** With `COc1ccc2nc(C)c(O[C@@H]3C[C@H]4C(=O)N[C@]5(C(=O)NS(=O)(=O)C6(C)CC6)C[C@H]5/C=C/CCCCC[C@H](NC(=O)OC5(C(F)(F)F)CCCC5)C(=O)N4C3)nc2c1` as the compound, how does the pEC50 read?
**A.** The pEC50 was 8.21.

system: not listed separately; assay: Clearance in Sprague-Dawley rat at 5 mg/kg, iv measured after 0.25 to 24 hrs by LC-MS/MS analysis; format: ADME, organism-based; conditions: in vivo, time 0.25-24 hrs

**Q.** Which clearance does the source give for `COc1ccc2nc(C)c(O[C@@H]3C[C@H]4C(=O)N[C@]5(C(=O)NS(=O)(=O)C6(C)CC6)C[C@H]5/C=C/CCCCC[C@H](NC(=O)OC(C)(C)C)C(=O)N4C3)nc2c1` here?
**A.** The clearance was 51 mL/min/kg.

**Q.** Which clearance does the source give for `COc1ccc2nc(C)c(O[C@@H]3C[C@H]4C(=O)N[C@]5(C(=O)NS(=O)(=O)C6(C)CC6)C[C@H]5/C=C/CCCCC[C@H](NC(=O)OC5(C(F)(F)F)CCCC5)C(=O)N4C3)nc2c1` here?
**A.** The clearance was 37 mL/min/kg.

system: Hepatitis C virus; assay: Antiviral activity against HCV genotype 3a infected in human Huh7.5 cells incubated for 72 hrs by luciferase assay; format: functional, organism-based, Hepacivirus hominis; conditions: subtype 3a, Huh7.5, 72 h
Procedure, shortened: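 Huh7.5 cells stably harboring the GT-3a replicon S52/SG-Feo SHI, seeded at 8,000 cells/well. Cells lysed in 1X Passive Lysis Buffer and luciferase activity measured. EC50 taken from drug inhibition curves.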

**Q.** With `COc1ccc2nc(C)c(O[C@@H]3C[C@H]4C(=O)N[C@]5(C(=O)NS(=O)(=O)C6(C)CC6)C[C@H]5/C=C/CCCCC[C@H](NC(=O)OC(C)(C)C)C(=O)N4C3)nc2c1` as the compound, how does the pEC50 read?
**A.** The pEC50 was 6.52.

**Q.** With `COc1ccc2nc(C)c(O[C@@H]3C[C@H]4C(=O)N[C@]5(C(=O)NS(=O)(=O)C6(C)CC6)C[C@H]5/C=C/CCCCC[C@H](NC(=O)OC5(C(F)(F)F)CCCC5)C(=O)N4C3)nc2c1` as the compound, how does the pEC50 read?
**A.** Its pEC50 is 6.89.

system: not listed separately; assay: Oral bioavailability in Sprague-Dawley rat at 10 mg/kg measured after 0.25 to 24 hrs by LC-MS/MS analysis; format: ADME, organism-based; conditions: in vivo, time 0.25-24 hrs

**Q.** For `COc1ccc2nc(C)c(O[C@@H]3C[C@H]4C(=O)N[C@]5(C(=O)NS(=O)(=O)C6(C)CC6)C[C@H]5/C=C/CCCCC[C@H](NC(=O)OC(C)(C)C)C(=O)N4C3)nc2c1`, which bioavailability is on record?
**A.** Its bioavailability is 10%.

**Q.** Which bioavailability does the source give for `COc1ccc2nc(C)c(O[C@@H]3C[C@H]4C(=O)N[C@]5(C(=O)NS(=O)(=O)C6(C)CC6)C[C@H]5/C=C/CCCCC[C@H](NC(=O)OC5(C(F)(F)F)CCCC5)C(=O)N4C3)nc2c1` here?
**A.** Its bioavailability is 11%.

target: T1, Hepatitis C virus serine protease, NS3/NS4A; assay: Inhibition of HCV GT-3a NS3/4a protease using Ac-DE-D(Edans)-EE-Abu-c-[COO]-AS-K(Dabcy1)-NH2 preincubated for 1 hr followed by substrate addition; format: protein-complex assay, Hepatitis C virus subtype 3a; conditions: not given

**Q.** With `COc1ccc2nc(C)c(O[C@@H]3C[C@H]4C(=O)N[C@]5(C(=O)NS(=O)(=O)C6(C)CC6)C[C@H]5/C=C/CCCCC[C@H](NC(=O)OC(C)(C)C)C(=O)N4C3)nc2c1` as the compound, how does the pKi read?
**A.** Its pKi is 6.92.

**Q.** With `COc1ccc2nc(C)c(O[C@@H]3C[C@H]4C(=O)N[C@]5(C(=O)NS(=O)(=O)C6(C)CC6)C[C@H]5/C=C/CCCCC[C@H](NC(=O)OC5(C(F)(F)F)CCCC5)C(=O)N4C3)nc2c1` as the compound, how does the pKi read?
**A.** Its pKi is 6.98.

system: Hepatitis C virus; assay: Antiviral activity against HCV genotype 1b harboring D168A mutant infected in human Huh7 cells incubated for 96 hrs by luciferase assay; format: functional, organism-based, Hepacivirus hominis; conditions: subtype 1b, Huh-7, 96 h; procedure, shortened: as §1

**Q.** With `COc1ccc2nc(C)c(O[C@@H]3C[C@H]4C(=O)N[C@]5(C(=O)NS(=O)(=O)C6(C)CC6)C[C@H]5/C=C/CCCCC[C@H](NC(=O)OC(C)(C)C)C(=O)N4C3)nc2c1` as the compound, how does the pEC50 read?
**A.** The pEC50 was 8.66.

**Q.** With `COc1ccc2nc(C)c(O[C@@H]3C[C@H]4C(=O)N[C@]5(C(=O)NS(=O)(=O)C6(C)CC6)C[C@H]5/C=C/CCCCC[C@H](NC(=O)OC5(C(F)(F)F)CCCC5)C(=O)N4C3)nc2c1` as the compound, how does the pEC50 read?
**A.** The pEC50 was 7.70.

system: not listed separately; assay: Half life in Sprague-Dawley rat at 5 mg/kg, iv measured after 0.25 to 24 hrs by LC-MS/MS analysis; format: ADME, organism-based; conditions: in vivo, time 0.25-24 hrs

**Q.** For `COc1ccc2nc(C)c(O[C@@H]3C[C@H]4C(=O)N[C@]5(C(=O)NS(=O)(=O)C6(C)CC6)C[C@H]5/C=C/CCCCC[C@H](NC(=O)OC(C)(C)C)C(=O)N4C3)nc2c1`, which half-life is on record?
**A.** Its half-life is 5.2 h.

**Q.** With `COc1ccc2nc(C)c(O[C@@H]3C[C@H]4C(=O)N[C@]5(C(=O)NS(=O)(=O)C6(C)CC6)C[C@H]5/C=C/CCCCC[C@H](NC(=O)OC5(C(F)(F)F)CCCC5)C(=O)N4C3)nc2c1` as the compound, how does the half-life read?
**A.** The half-life was 5.3 h.

system: not listed separately; assay: AUC(0 to 24 hrs) in Sprague-Dawley rat at 5 mg/kg, iv measured after 0.25 to 24 hrs by LC-MS/MS analysis; format: ADME, organism-based; set-up: route intravenous, dose 5 mg/kg, time 0.25-24 hrs; conditions: in vivo

**Q.** For `COc1ccc2nc(C)c(O[C@@H]3C[C@H]4C(=O)N[C@]5(C(=O)NS(=O)(=O)C6(C)CC6)C[C@H]5/C=C/CCCCC[C@H](NC(=O)OC(C)(C)C)C(=O)N4C3)nc2c1`, which AUC(0-t) is on record?
**A.** Its AUC(0-t) is 2.2 µM·h.

**Q.** For `COc1ccc2nc(C)c(O[C@@H]3C[C@H]4C(=O)N[C@]5(C(=O)NS(=O)(=O)C6(C)CC6)C[C@H]5/C=C/CCCCC[C@H](NC(=O)OC5(C(F)(F)F)CCCC5)C(=O)N4C3)nc2c1`, which AUC(0-t) is on record?
**A.** The AUC(0-t) was 2.7 µM·h.

system: not listed separately; assay: Cmax in Sprague-Dawley rat at 10 mg/kg, po measured after 0.25 to 24 hrs by LC-MS/MS analysis; format: ADME, organism-based; set-up: route oral, time 0.25-24 hrs, dose 10 mg/kg; conditions: in vivo

**Q.** For `COc1ccc2nc(C)c(O[C@@H]3C[C@H]4C(=O)N[C@]5(C(=O)NS(=O)(=O)C6(C)CC6)C[C@H]5/C=C/CCCCC[C@H](NC(=O)OC(C)(C)C)C(=O)N4C3)nc2c1`, which Cmax is on record?
**A.** Its Cmax is 180 nM.

**Q.** For `COc1ccc2nc(C)c(O[C@@H]3C[C@H]4C(=O)N[C@]5(C(=O)NS(=O)(=O)C6(C)CC6)C[C@H]5/C=C/CCCCC[C@H](NC(=O)OC5(C(F)(F)F)CCCC5)C(=O)N4C3)nc2c1`, which Cmax is on record?
**A.** Its Cmax is 110 nM.

— ChEMBL document CHEMBL4828740, “Discovery of Quinoxaline-Based P1-P3 Macrocyclic NS3/4A Protease Inhibitors with Potent Activity against Drug-Resistant Hepatitis C Virus Variants” (J Med Chem, 2021)
